Reference: ChEMBL document CHEMBL1128480 (J Med Chem, 1995)

How the values were obtained:
[1] = Concentration displacing [3H]sradipine binding to rat heart.
How it was run: (§1)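 Sprague Dawley rat ventricle microsomes were prepared in 50 mM Tris with PMSF (pH 7.4), with a final 100 000g spin. Membranes (0.3 mg protein/mL) were preincubated 5 min with compound (10⁻⁶–10⁻¹¹ M), then given 0.2 nM [³H]-(+)-methylisradipine with 0.5 mM CaCl₂ for 60 min at room temperature. Filter-bound label was counted. Nonspecific binding was taken from 1 μM isradipine. Experiments were repeated 2–3 times in triplicate, with LIGAND analysis.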

Rattus norvegicus [2] = species: Rattus norvegicus; experiment: Effect on [3H]sradipine binding to rat heart.; how it was run: as §1
Cavia porcellus [3] = species: Cavia porcellus; experiment: Effect on [3H]sradipine binding to guinea pig ileum.
How it was run: (§2)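 Guinea pig ileal longitudinal-muscle microsomes were prepared in 50 mM Tris with PMSF (pH 7.0) and spun down at 45 000g. Membranes (0.3 mg protein/mL) were preincubated 5 min with compound (10⁻⁶–10⁻¹¹ M), then incubated 60 min at room temperature with 0.2 nM [³H]-(+)-methylisradipine and 0.5 mM CaCl₂. Samples were filtered and counted. Nonspecific binding was set with 1 μM isradipine. Runs were 2–3 times in triplicate, analysed with LIGAND.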

Rattus norvegicus [4] = species: Rattus norvegicus; experiment: Effect on [3H]sradipine binding to rat brain; type: tissue-based
How it was run: (§3)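 Whole Sprague Dawley rat brain was homogenized in 25 mM HEPES/NaOH with 0.32 M sucrose and 0.1 mM PMSF (pH 7.4), and pellets were collected by centrifugation. Microsomes (0.3 mg protein/mL) received compound (10⁻⁶–10⁻¹¹ M) for a 5-min preincubation. Then 0.2 nM [³H]-(+)-methylisradipine was added with 0.5 mM CaCl₂, for 60 min at room temperature, followed by filtration and scintillation counting. Nonspecific binding was defined with 1 μM isradipine. Runs were 2–3 times in triplicate, fitted with LIGAND.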

Cavia porcellus [5] = species: Cavia porcellus; experiment: Concentration displacing [3H]-sradipine binding to guinea pig ileum.; how it was run: as §2
[6] = Concentration displacing [3H]-sradipine binding to rat brain; type: tissue-based; how it was run: as §3
Rattus norvegicus [7] = species: Rattus norvegicus; experiment: Effect on [3H]sradipine binding to rat brain.; type: tissue-based; how it was run: as §3
[8] = Concentration displacing [3H]sradipine binding to rat brain.; type: tissue-based; how it was run: as §3
[9] = Concentration inhibiting [3H]sradipine binding to rat brain.; type: tissue-based; how it was run: as §3

SMILES | Ki [1] [nM] | Bmax (Rattus norvegicus [2]) | Bmax (Cavia porcellus [3]) [fmol/mg] | Bmax (Rattus norvegicus [4]) [fmol/mg] | Ki (Cavia porcellus [5]) [nM] | Ki [6] [nM] | Bmax (Rattus norvegicus [7]) [fmol/mg] | Ki [8] [nM] | Ki [9] [nM]
CO/C(O)=C1\C(C)=NC(C)=C(C(=O)OC[C@H]2CCCO2)[C@@H]1c1ccccc1[N+](=O)[O-] | 5.95 | 81.4 fmol/mg | 250 | 79.1 | 11.1 | 17.7 |  |  | 
CO/C(O)=C1\C(C)=NC(C)=C(C(=O)OC[C@@H]2CCCO2)[C@H]1c1ccccc1[N+](=O)[O-] | 0.6 | 74.9 fmol/mg | 299 |  | 0.96 |  | 74.9 | 0.58 | 
COC(=O)C1=C(C)NC(C)=C(C(=O)OC[C@@H]2CCCO2)[C@@H]1c1ccccc1[N+](=O)[O-] (stereo in doubt) | 13 | 65.3 fmol/mg | 261 | 77.2 | 24.8 |  |  |  | 18.1
COC(=O)C1=C(C)NC(C)=C(C(=O)OC[C@H]2CCCO2)[C@H]1c1ccccc1[N+](=O)[O-] (stereo in doubt) | 1 | 84.7 fM/mg | 269 |  | 2.04 | 0.67 | 79.7 |  | 
